Test results reported in ChEMBL document CHEMBL4251593, “Nontoxic combretafuranone analogues with high in vitro antibacterial activity” (Eur J Med Chem, 2018).
pIC50: −log10 of the molar value. The source made the active and inactive calls.

How the values were obtained:
[1] = system: Staphylococcus epidermidis; assay: Antibacterial activity against Staphylococcus epidermidis HK6966/08 clinical isolate after 24 hrs by microdilution assay; assay type: functional; details: HK6966/08, 24 h
HL-60 [2] = assay: Induction of apoptosis in human HL60 cells assessed as caspase 3/7 activity after 24 hrs by caspase-glo luminescent assay; assay type: cell-based; details: HL-60, 24 h
In short: (§1)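 Cells were seeded at 500 per well in their growth media and exposed to 12 concentrations from 40 µM to 1 nM, delivered from DMSO, in triplicate. After 24 h, caspase-3/7 activity was read by Caspase-Glo luminescence. Data were normalized and ED50 was fitted by variable-slope nonlinear regression.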

TERT-RPE1 [3] = assay: Induction of apoptosis in human RPE1 cells assessed as caspase 3/7 activity after 24 hrs by caspase-glo luminescent assay; assay type: cell-based; details: RPE-1, 24 h; in short: as §1
Aspergillus fumigatus = assay: Antifungal activity against Aspergillus fumigatus 231 up to 1 mM after 24 to 48 hrs by microdilution assay; assay type: functional, organism-based
In short: (§2)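 Fungal microdilution following modified CLSI M27-A3/M38-A2, in RPMI 1640 with L-glutamine and 0.165 M MOPS at pH 7.0, with DMSO no more than 2% final. Compounds were 2-fold serially diluted from 2000 to 0.488 µmol/l. The inoculum was 5×10^3 cfu/ml. Incubation was at 35 °C, read visually at 24/48 h (T. mentagrophytes at 72/120 h). MIC was IC80 for yeasts and IC50 for filamentous fungi, determined twice in duplicate.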

HL-60 [4] = assay: Cytotoxicity against human HL60 cells assessed as reduction in cell viability after 48 hrs by ATPlite-based luminescent assay; details: HL-60, 48 h
In short: (§3)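 Cells were grown […] with 10% FBS, glutamax, NEAA and pen/strep at 37 °C, 5% CO2. Media were DMEM for RPE-1, HepG2 and BJ (BJ plus 10 ng/ml bFGF), F-12K for PC3, and IMDM for K562/HL-60. Cells were seeded at 500 per well and dosed from DMSO at 12 concentrations, 40 µM to 1 nM, in triplicate. After 48 h, intracellular ATP was read by luminescence. ED50 was obtained by variable-slope nonlinear regression.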

Candida albicans [5] = assay: Antifungal activity against Candida albicans ATCC 90028 up to 1 mM after 24 to 48 hrs by microdilution assay; assay type: functional, organism-based; in short: as §2
Candida tropicalis = assay: Antifungal activity against Candida tropicalis 156 clinical isolate up to 1 mM after 24 to 48 hrs by microdilution assay; assay type: functional, organism-based; in short: as §2
Klebsiella pneumoniae [6] = assay: Antibacterial activity against Klebsiella pneumoniae HK14368/08 clinical isolate after 24 hrs by microdilution assay; assay type: functional; details: HK14368/08, 24 h
Staphylococcus aureus [7] = assay: Antibacterial activity against Staphylococcus aureus ATCC 6538 after 24 hrs by microdilution assay; assay type: functional; details: ATCC 6538, 24 h
Staphylococcus aureus [8] = assay: Antibacterial activity against Staphylococcus aureus ATCC 6538 after 48 hrs by microdilution assay; assay type: functional; details: ATCC 6538, 48 h
TERT-RPE1 [9] = assay: Cytotoxicity against human RPE1 cells assessed as reduction in cell viability after 48 hrs by ATPlite-based luminescent assay; details: RPE-1, 48 h; in short: as §3
Klebsiella pneumoniae [10] = assay: Antibacterial activity against Klebsiella pneumoniae HK14368/08 clinical isolate after 48 hrs by microdilution assay; assay type: functional; details: HK14368/08, 48 h
Pichia kudriavzevii [11] = assay: Antifungal activity against Candida krusei ATCC 6258 up to 1 mM after 24 to 48 hrs by microdilution assay; assay type: functional, organism-based; in short: as §2
Candida albicans [12] = assay: Antifungal activity against Candida albicans ATCC 44859 up to 1 mM after 24 to 48 hrs by microdilution assay; assay type: functional, organism-based; in short: as §2
[13] = system: Staphylococcus epidermidis; assay: Antibacterial activity against Staphylococcus epidermidis HK6966/08 clinical isolate after 48 hrs by microdilution assay; assay type: functional; details: HK6966/08, 48 h
Pichia kudriavzevii [14] = assay: Antifungal activity against Candida krusei E28 clinical isolate up to 1 mM after 24 to 48 hrs by microdilution assay; assay type: functional, organism-based; in short: as §2
PC-3 [15] = assay: Cytotoxicity against human PC3 cells assessed as reduction in cell viability after 48 hrs by ATPlite-based luminescent assay; details: PC-3, 48 h; in short: as §3
Clavispora lusitaniae = assay: Antifungal activity against Candida lusitaniae 2446/I clinical isolate up to 1 mM after 24 to 48 hrs by microdilution assay; assay type: functional, organism-based; in short: as §2
Staphylococcus aureus [16] = assay: Antibacterial activity against methicillin-resistant Staphylococcus aureus HK5996/08 clinical isolate after 24 hrs by microdilution assay; assay type: functional; details: HK5996/08, 24 h
Pseudomonas aeruginosa [17] = assay: Antibacterial activity against Pseudomonas aeruginosa ATCC 9027 after 48 hrs by microdilution assay; assay type: functional; details: ATCC 9027, 48 h
In short: (§4)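 Broth microdilution in Mueller-Hinton medium buffered to pH 7.4 (±0.2), with DMSO as diluent at no more than 2% final. Compounds were tested as 2-fold serial dilutions from 2000 to 0.488 µmol/l. The inoculum was 0.5 McFarland (1.5×10^8 cfu/ml). Plates were held at 37 °C and read visually at 24 and 48 h. MIC was taken as 95% growth inhibition versus control, determined twice in duplicate.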

[18] = system: Trichophyton mentagrophytes; assay: Antifungal activity against Trichophyton mentagrophytes 445 up to 1 mM after 72 to 120 hrs by microdilution assay; assay type: functional, organism-based; in short: as §2
Candida parapsilosis = assay: Antifungal activity against Candida parapsilosis ATCC 22019 up to 1 mM after 24 to 48 hrs by microdilution assay; assay type: functional, organism-based; in short: as §2
Pseudomonas aeruginosa [19] = assay: Antibacterial activity against Pseudomonas aeruginosa ATCC 9027 after 24 hrs by microdilution assay; assay type: functional; details: ATCC 9027, 24 h; in short: as §4
Escherichia coli [20] = assay: Antibacterial activity against Escherichia coli ATCC 8739 after 48 hrs by microdilution assay; assay type: functional; details: ATCC 8739, 48 h; in short: as §4
HepG2 [21] = assay: Induction of apoptosis in human HepG2 cells assessed as caspase 3/7 activity after 24 hrs by caspase-glo luminescent assay; assay type: cell-based; details: HepG2, 24 h; in short: as §1
Trichosporon asahii = assay: Antifungal activity against Trichosporon asahii 1188 clinical isolate up to 1 mM after 24 to 48 hrs by microdilution assay; assay type: functional, organism-based; in short: as §2
Enterococcus sp. [22] = assay: Antibacterial activity against Enterococcus sp. HK14365/08 clinical isolate after 48 hrs by microdilution assay; assay type: functional; details: HK14365/08, 48 h
PC-3 [23] = assay: Induction of apoptosis in human PC3 cells assessed as caspase 3/7 activity after 24 hrs by caspase-glo luminescent assay; assay type: cell-based; details: PC-3, 24 h; in short: as §1
Klebsiella pneumoniae [24] = assay: Antibacterial activity against Klebsiella pneumoniae HK11750/08 clinical isolate after 24 hrs by microdilution assay; assay type: functional; details: HK11750/08, 24 h
MCF7 = assay: Cytotoxicity against human MCF7 cells assessed as reduction in cell viability after 48 hrs by ATPlite-based luminescent assay; details: MCF7, 48 h
Nakaseomyces glabratus = assay: Antifungal activity against Candida glabrata 20/I clinical isolate up to 1 mM after 24 to 48 hrs by microdilution assay; assay type: functional, organism-based; in short: as §2
HepG2 [25] = assay: Cytotoxicity against human HepG2 cells assessed as reduction in cell viability after 48 hrs by ATPlite-based luminescent assay; details: HepG2, 48 h; in short: as §3
Staphylococcus aureus [26] = assay: Antibacterial activity against methicillin-resistant Staphylococcus aureus HK5996/08 clinical isolate after 48 hrs by microdilution assay; assay type: functional; details: HK5996/08, 48 h
BJ = assay: Cytotoxicity against human BJ cells assessed as reduction in cell viability after 48 hrs by ATPlite-based luminescent assay; in short: as §3
K562 [27] = assay: Induction of apoptosis in human K562 cells assessed as caspase 3/7 activity after 24 hrs by caspase-glo luminescent assay; assay type: cell-based; details: K562, 24 h; in short: as §1
Enterococcus sp. [28] = assay: Antibacterial activity against Enterococcus sp. HK14365/08 clinical isolate after 24 hrs by microdilution assay; assay type: functional; details: HK14365/08, 24 h
Klebsiella pneumoniae [29] = assay: Antibacterial activity against Klebsiella pneumoniae HK11750/08 clinical isolate after 48 hrs by microdilution assay; assay type: functional; details: HK11750/08, 48 h
K562 [30] = assay: Cytotoxicity against human K562 cells assessed as reduction in cell viability after 48 hrs by ATPlite-based luminescent assay; details: K562, 48 h; in short: as §3
Lichtheimia corymbifera = assay: Antifungal activity against Absidia corymbifera 272 up to 1 mM after 24 to 48 hrs by microdilution assay; assay type: functional, organism-based; in short: as §2
Escherichia coli [31] = assay: Antibacterial activity against Escherichia coli ATCC 8739 after 24 hrs by microdilution assay; assay type: functional; details: ATCC 8739, 24 h; in short: as §4

Cc1ccc(C2=C(c3ccc(Br)cc3)C(=O)OC2CO)cc1 (stereo not given)
62.5 µM: MIC95 [1] | MIC95 [13] | MIC95 (Staphylococcus aureus [16]) | MIC95 (Staphylococcus aureus [26])
inactive: Activity (Aspergillus fumigatus) | Activity (Candida albicans [5]) | Activity (Candida tropicalis) | Activity (Pichia kudriavzevii [11]) | Activity (Candida albicans [12]) | Activity (Pichia kudriavzevii [14]) | Activity (Clavispora lusitaniae) | Activity [18] | Activity (Candida parapsilosis) | Activity (Trichosporon asahii) | Activity (Nakaseomyces glabratus) | Activity (Lichtheimia corymbifera)
4.33: pIC50 (K562 [27])
< 4.40: pIC50 (HL-60 [2]) | pIC50 (TERT-RPE1 [3]) | pIC50 (TERT-RPE1 [9]) | pIC50 (PC-3 [15]) | pIC50 (HepG2 [21]) | pIC50 (PC-3 [23]) | pIC50 (MCF7) | pIC50 (HepG2 [25]) | pIC50 (BJ)
4.67: pIC50 (HL-60 [4])
500 µM: MIC95 (Enterococcus sp. [28])
15.6 µM: MIC95 (Staphylococcus aureus [7]) | MIC95 (Staphylococcus aureus [8])
4.50: pIC50 (K562 [30])
> 500 µM: MIC95 (Klebsiella pneumoniae [6]) | MIC95 (Klebsiella pneumoniae [10]) | MIC95 (Pseudomonas aeruginosa [17]) | MIC95 (Pseudomonas aeruginosa [19]) | MIC95 (Escherichia coli [20]) | MIC95 (Enterococcus sp. [22]) | MIC95 (Klebsiella pneumoniae [24]) | MIC95 (Klebsiella pneumoniae [29]) | MIC95 (Escherichia coli [31])

COc1ccc(C2=C(c3cccc(Cl)c3Cl)C(=O)OC2(CO)CO)cc1
250 µM: MIC95 [1] | MIC95 [13]
125 µM: MIC95 (Staphylococcus aureus [26])
500 µM: MIC95 (Enterococcus sp. [28])
62.5 µM: MIC95 (Staphylococcus aureus [16])
15.6 µM: MIC95 (Staphylococcus aureus [8])
7.81 µM: MIC95 (Staphylococcus aureus [7])
< 4.40: pIC50 (HL-60 [2]) | pIC50 (TERT-RPE1 [3]) | pIC50 (HL-60 [4]) | pIC50 (TERT-RPE1 [9]) | pIC50 (PC-3 [15]) | pIC50 (HepG2 [21]) | pIC50 (PC-3 [23]) | pIC50 (MCF7) | pIC50 (HepG2 [25]) | pIC50 (BJ) | pIC50 (K562 [27]) | pIC50 (K562 [30])
inactive: Activity (Aspergillus fumigatus) | Activity (Candida albicans [5]) | Activity (Candida tropicalis) | Activity (Pichia kudriavzevii [11]) | Activity (Candida albicans [12]) | Activity (Pichia kudriavzevii [14]) | Activity (Clavispora lusitaniae) | Activity [18] | Activity (Candida parapsilosis) | Activity (Trichosporon asahii) | Activity (Nakaseomyces glabratus) | Activity (Lichtheimia corymbifera)
> 500 µM: MIC95 (Klebsiella pneumoniae [6]) | MIC95 (Klebsiella pneumoniae [10]) | MIC95 (Pseudomonas aeruginosa [17]) | MIC95 (Pseudomonas aeruginosa [19]) | MIC95 (Escherichia coli [20]) | MIC95 (Enterococcus sp. [22]) | MIC95 (Klebsiella pneumoniae [24]) | MIC95 (Klebsiella pneumoniae [29]) | MIC95 (Escherichia coli [31])
